Shown are actives, neighbours in structure and some others; about 2.7% of the full set was active somewhere.
RBBP9 inhibitor: human RBBP9 inhibitors, primary screen, biochemical, fluorescence polarization, FP-Rh probe, HTS. inhibition, % at 7.94 µM. recombinant RBBP9. 220,000 tested, 0.2% active. Serine hydrolase RBBP9 (Homo sapiens), O75884;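 active = inhibition above the campaign mean of all tested compounds plus 3 SD, cut at about 14% in these data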;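 note: plate controls were DMSO wells with RBBP9 for no effect and wells lacking RBBP9 protein for full effect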
Target sequence (O75884 whole entry, looked up): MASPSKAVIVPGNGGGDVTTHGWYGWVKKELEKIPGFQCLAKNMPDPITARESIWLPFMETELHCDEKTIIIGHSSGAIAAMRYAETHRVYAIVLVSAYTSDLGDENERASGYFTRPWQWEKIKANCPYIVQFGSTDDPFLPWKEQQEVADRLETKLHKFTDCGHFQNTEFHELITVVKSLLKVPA
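Controls: DMSO-treated enzyme wells and wells lacking RBBP9 | Material: RBBP9 protein | Technique: Fluorescence polarization | Replication: Single well per compound, no replicates | Buffer or medium: Tris-NaCl-Pluronic buffer, pH 8.0 | Timing: 30 min compound preincubation, 45 min probe labeling, 25 °C | Read-out basis: Percent inhibition from mP, scaled between DMSO and no-protein wells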
PAFAH1B2 inh: PAFAH1B2 enzyme inhibitors, primary screen, biochemical, fluorescence polarization, human | recombinant PAFAH1B2, FP-rhodamine activity probe | inhibition, % at 3.39 µM | 340,000 tested, 1.2% active | AID 492953, 2010 | Platelet-activating factor acetylhydrolase IB subunit alpha2 (Homo sapiens), P68402;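 active = inhibition above the mean of all tested compounds plus 3 SD, cut at about 24% in these data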;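 note: 0% = enzyme with DMSO and 100% = wells lacking PAFAH1B2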
Target sequence (P68402 whole entry, looked up): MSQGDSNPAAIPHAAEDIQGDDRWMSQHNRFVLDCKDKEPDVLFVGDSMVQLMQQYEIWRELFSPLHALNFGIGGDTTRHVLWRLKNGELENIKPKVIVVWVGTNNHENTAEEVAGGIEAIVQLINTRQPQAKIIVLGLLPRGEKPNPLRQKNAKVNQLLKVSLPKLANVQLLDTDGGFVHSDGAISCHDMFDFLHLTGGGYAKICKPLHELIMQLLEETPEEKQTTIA
PAFAH1B3 FP inh: PAFAH1B3 enzyme inhibitors, primary screen, biochemical, fluorescence polarization, human | Platelet-activating factor acetylhydrolase IB subunit alpha1 (Homo sapiens), Q15102 | recombinant PAFAH1B3, FP-rhodamine probe | inhibition, % at 3.39 µM | 340,000 tested, 0.28% active | AID 492972, 2010;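 active = inhibition above the screen-wide average of all tested compounds plus 3 SD, cut at about 25% in these data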;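 note: 0% = enzyme with DMSO only and 100% = wells lacking PAFAH1B3 protein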
PAFAH2 FP inh: PAFAH2 enzyme inhibitors, primary screen, biochemical, fluorescence polarization, human; Platelet-activating factor acetylhydrolase 2, cytoplasmic (Homo sapiens), Q99487; recombinant PAFAH2, FP-rhodamine activity probe; inhibition, % at 3.39 µM; 340,000 tested, 0.99% active; AID 492956, 2010;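 active = inhibition above the mean over all tested compounds plus 3 SD, cut at about 30% in these data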;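 note: inhibitors block probe labeling of enzyme so polarization drops; 0% = enzyme with DMSO and 100% = wells lacking PAFAH2 protein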
pPAFAH FP inh: pPAFAH enzyme inhibitors, primary screen, biochemical, fluorescence polarization, human. Platelet-activating factor acetylhydrolase (Homo sapiens), Q13093. recombinant pPAFAH, FP-rhodamine probe fluorescence polarization. inhibition, % at 3.39 µM. 330,000 tested, 1.5% active;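 active = inhibition above the mean inhibition across the screen plus 3 SD, cut at about 25% in these data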;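 note: inhibitors block binding of the rhodamine activity-based probe so polarization drops; 0% = enzyme with DMSO and 100% = wells lacking pPAFAH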
pPAFAH FP conf: pPAFAH (PLA2G7) enzyme inhibitors, confirmation, biochemical, fluorescence polarization, human; recombinant pPAFAH, FP-Rh probe fluorescence polarization; AID 463230, 2010; 2,300 tested, 72% active; inhibition, % at 3.39 µM; shares compounds with pPAFAH FP inh;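 active = mean inhibition of the triplicate above the hit cutoff set for the earlier primary screen, cut at about 25% in these data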;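 note: 0% = enzyme with DMSO and 100% = wells lacking pPAFAH enzyme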
The depositor's hits bear a star; · = not tested or not shown.

SMILES	RBBP9 inhibitor	PAFAH1B2 inh	PAFAH1B3 FP inh	PAFAH2 FP inh	pPAFAH FP inh	pPAFAH FP conf
COc1ccc(S(=O)(=O)NNC(=O)C23CC4CC(CC(C4)C2)C3)cc1	·	17	6	-4	·	·
O=C(c1cccnc1)N1CCN(S(=O)(=O)c2cccc(Cl)c2)CC1	·	2	3	-1	·	·
CCOC(=O)Cn1nc(C)c(NC(=O)COc2ccc(C)c(C)c2)c1C	9	2	2	9	-1	·
Oc1ccccc1-c1nc2c3ccccc3c3ccccc3c2[nH]1	11	27*	43*	59*	45*	27*
COc1ccc(OC)c(CN2CCCC(C(=O)c3ccccc3SC)C2)c1 (stereo not given)	8	1	4	1	58*	5
Cc1cc(Br)cc(Br)c1OCC(=O)NNC(=O)CCC(=O)NCc1ccccc1	·	3	7	0	·	·
Cc1cc(/C=N/n2cnnc2)c(C)n1-c1ccc(OCc2ccc(Cl)cc2)cc1	4	7	-1	0	13	·
COc1ccc2c(c1)cc(C(=O)N/N=C/c1c(O)c(C(=O)O)cc3ccccc13)n2C	·	23	29*	39*	59*	84*
COc1ccc(OC)c(NC(=O)COC(=O)c2cc3c(s2)CCC3)c1	-3	0	6	19	20	·
CC(=O)c1ccc(N2CCN(C(=O)c3ccc(Cn4c(=S)[nH]c5ccc(N6CCOCC6)cc5c4=O)cc3)CC2)cc1	-4	5	12	13	49*	23
Cn1ccnc1C(=O)c1cc(SCC(=O)NCc2ccccc2)nc2ccccc12	2	2	5	-1	-1	·
COc1ccc(/C=C(/NC(=O)c2ccccc2Cl)C(=O)NCCCC(=O)O)cc1	-4	6	11	-1	4	·
Cc1ccc(C)c(OCC(=O)Nc2ccccc2C(=O)N2CCOCC2)c1	·	3	12	2	2	·
COc1ccccc1NC(=O)Nc1ccc(C(N)=O)cc1	1	2	0	-1	42*	-1
Oc1ccc(-c2csc(Nc3ccccn3)n2)cc1O	·	5	21	11	40*	32*
N=C1CCC(=N)c2c1c(O)c1ccccc1c2O	13	39*	44*	69*	64*	41*
Cc1cccc(-n2c(C)cc(C)c(C#N)c2=O)c1	-10	-4	4	-6	2	·
CCOc1ncccc1C(=O)OC(C)C(=O)NC(=O)NC1CCCCC1 (stereo not given)	2	-2	4	2	4	·
Cc1cccc(C(=O)N(Cc2ccco2)c2c(N)n(Cc3ccccc3)c(=O)[nH]c2=O)c1	·	7	5	4	2	·
S=c1[nH]nc(-c2cc(-c3ccccc3)n[nH]2)n1/N=C/c1ccc(Br)s1	-1	10	14	27	54*	70*
COc1cccc2c1C(=O)c1c(O)c3c(c(O)c1C2=O)C[C@@](O)(C(=O)CO)C[C@@H]3O[C@H]1C[C@H](N)[C@H](O)[C@H](C)O1	10	41*	19	46*	58*	45*
CCOC(=O)C1CCN(S(=O)(=O)c2ccc3[nH]c(=O)c(=O)[nH]c3c2)CC1	0	6	0	1	9	·
O=C(CNC(c1ccccc1)c1ccccc1)Nc1c(F)cccc1F	-13	5	13	4	89*	10
C/C(=N\NC(=O)c1ccccc1O)C1C(=O)c2ccccc2C1=O	-3	23	28*	30*	49*	40*
O=C(O)COc1ccc(/C=C2/SC(=S)N(Cc3ccccc3)C2=O)cc1	·	4	9	12	54*	19
O=C(OCC(=O)c1ccc(Cl)s1)c1ccccn1	-5	-2	3	0	6	·

Source: PubChem (The Scripps Research Institute Molecular Screening Center)
